Assay results reported in ChEMBL document CHEMBL4373637, “Synthesis of bicyclic 1,4-thiazepines as novel anti-Trypanosoma brucei brucei agents” (Medchemcomm, 2019).

Key:
J774 = assay: Cytotoxicity against mouse J774 cells assessed as reduction in cell viability after 24 hrs by WST-1 assay; assay type: cell-based; conditions: J774, 24 h
Summary of the method: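 Mouse J774 macrophages grown in DMEM with 10% FCS at 37 °C and 5% CO2. Viability was read with WST-1 at 6 concentrations, in triplicate, and expressed relative to the DMSO-treated control.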

[1] = Selectivity index, ratio of EC50 for mouse J774 cells to EC50 for antitrypanosomal activity against Trypanosoma brucei brucei 427; assay type: toxicity; conditions: read-out: Ratio EC50
[2] = test system: Trypanosoma brucei brucei; assay: Antitrypanosomal activity against Trypanosoma brucei brucei 427 assessed as parasite death after 24 hrs by PI-staining based flow cytometry analysis; assay type: functional, organism-based; conditions: Trypanosoma brucei, 427, 24 h
Summary of the method: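 Bloodstream-form T. b. brucei 427, cell line 449, carrying a redox biosensor, grown in HMI-9 with 10% FBS at 37 °C and 5% CO2. Exponential-phase cells at 5 x 10^5/mL were exposed to compound for 24 h; the control was 1% DMSO. Cells were then diluted into PBS with 1% glucose (pH 7.4) and propidium iodide, and analysed by flow cytometry (ex 488 nm). Viability was expressed as % of DMSO-control cell number.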

Caenorhabditis elegans = assay: Antiparasitic activity against Caenorhabditis elegans assessed as inhibition of parasite motility at 100 uM after 17.5 hrs by motility assay relative to control; assay type: functional
Summary of the method: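 About 80 synchronized L4 worms per well in K buffer with 0.015% BSA. Motility was first recorded for 30 min to set 100%. Compound was then added at 100 µM in 1% DMSO, and motility was tracked automatically for 17.5 h. Mean motility at the final time was compared with 1% DMSO control wells. Eight replicates.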

[3] = test system: Trypanosoma brucei brucei; assay: Antitrypanosomal activity against Trypanosoma brucei brucei 427 assessed as parasite death at 30 uM after 24 hrs by PI-staining based flow cytometry analysis relative to control; assay type: functional
Summary of the method: (§1)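 Bloodstream-form T. b. brucei strain 427 grown in HMI-9 with 10% FBS at 37 °C and 5% CO2. Exponential-phase parasites were seeded at 5 x 10⁵/mL and given compound from DMSO stocks, alongside 1% DMSO and nifurtimox control wells. After 24 h, aliquots were diluted into PBS with 1% glucose (pH 7.4) and propidium iodide and counted by flow cytometry (ex 488 nm). Viability (%) = 100 × cells treated / cells in DMSO control.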

[4] = test system: Trypanosoma brucei brucei; assay: Antitrypanosomal activity against Trypanosoma brucei brucei 427 assessed as parasite death at 5 uM after 24 hrs by PI-staining based flow cytometry analysis relative to control; assay type: functional; summary of the method: as §1
[5] = test system: Nippostrongylus brasiliensis; assay: Antiparasitic activity against Nippostrongylus brasiliensis L4 assessed as parasite death at 20 uM relative to control; assay type: functional
[6] = target: T1, Thioredoxin glutathione reductase (Echinococcus granulosus) (UniProt Q869D7); assay: Inhibition of wild type recombinant Echinococcus granulosus TGR at 50 uM preincubated for NADPH followed by compound addition and measured after 3 mins by spectrophotometric analysis relative to control
T1 sequence (whole entry): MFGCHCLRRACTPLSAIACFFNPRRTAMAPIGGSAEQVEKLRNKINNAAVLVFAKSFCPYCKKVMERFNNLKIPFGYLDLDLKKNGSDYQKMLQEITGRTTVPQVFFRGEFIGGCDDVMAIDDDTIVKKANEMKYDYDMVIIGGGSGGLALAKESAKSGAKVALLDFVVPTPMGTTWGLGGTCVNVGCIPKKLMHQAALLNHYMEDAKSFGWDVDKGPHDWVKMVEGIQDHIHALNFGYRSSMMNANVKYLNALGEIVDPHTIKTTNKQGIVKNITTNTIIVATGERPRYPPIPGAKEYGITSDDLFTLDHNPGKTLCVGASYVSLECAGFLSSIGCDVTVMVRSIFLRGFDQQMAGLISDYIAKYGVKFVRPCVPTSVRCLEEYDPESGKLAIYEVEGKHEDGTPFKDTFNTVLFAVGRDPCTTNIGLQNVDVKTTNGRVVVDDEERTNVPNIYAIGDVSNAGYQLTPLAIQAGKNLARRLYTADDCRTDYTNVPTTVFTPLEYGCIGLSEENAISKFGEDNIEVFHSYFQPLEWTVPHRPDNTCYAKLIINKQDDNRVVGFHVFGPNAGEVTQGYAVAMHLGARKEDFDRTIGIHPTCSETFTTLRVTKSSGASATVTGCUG
Summary of the method: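 Recombinant wild-type E. granulosus TGR (1 nM) in 50 mM phosphate, 1 mM EDTA, pH 7, with 100 µM NADPH. Enzyme was preincubated for 3 min with NADPH and inhibitor at 50 µM (from a 100 mM DMSO stock). The reaction was started with 5 mM DTNB, and TNB formation was followed at 412 nm for 3 min. Runs were in duplicate, with controls lacking enzyme and lacking inhibitor.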

## CCOC(=O)C1=C(C(=O)OCC)C2CSC(CS1)N2Cc1ccccc1 (stereo not drawn)
J774
  EC50: 200 µM
[1]
  selectivity ratio: 10
[2]
  EC50: 18.9 µM
Caenorhabditis elegans
  inhibition at 100 µM: 20%
[3]
  Activity: 98.8%
[4]
  Activity: 3.5%
[5]
  Activity: 5.9%
[6]
  inhibition: 0%

## CCOC(=O)C1=C(C(=O)OCC)C2CSC(CS1)N2Cc1ccc(OC)cc1 (stereo not drawn)
J774
  EC50: > 200 µM
[1]
  selectivity ratio: > 11
[2]
  EC50: 18 µM
Caenorhabditis elegans
  inhibition at 100 µM: 50%
[3]
  Activity: 97.7%
[4]
  Activity: 3%
[5]
  Activity: 13.8%
[6]
  inhibition: 36%

## COC(=O)C1=C(C(=O)c2ccc(Cl)cc2)C2CSC(CS1)N2CCO (stereo not drawn)
Caenorhabditis elegans
  inhibition at 100 µM: 18%
[3]
  Activity: 3.6%
[4]
  Activity: 1.8%
[5]
  Activity: 20.6%
[6]
  inhibition: 0%

## COC(=O)C1=C(C(=O)c2ccc(Cl)cc2)C2CSC(CS1)N2Cc1ccc(OC)cc1 (stereo not drawn)
J774
  EC50: 9.7 µM
[1]
  selectivity ratio: 0.6
[2]
  EC50: 16.4 µM
Caenorhabditis elegans
  inhibition at 100 µM: 3%
[3]
  Activity: 95.9%
[4]
  Activity: 0%
[5]
  Activity: 27.6%
[6]
  inhibition: 29%

## CCCSc1ccc2[nH]c(NC(=O)OC)nc2c1 [ALBENDAZOLE]
[5]
  Activity: 100%

## CCOC(=O)C1=C(C(=O)OCC)C2CSC(CS1)N2Cc1ccc(F)cc1 (stereo not drawn)
J774
  EC50: 64.4 µM
[1]
  selectivity ratio: 3.6
[2]
  EC50: 17.8 µM
Caenorhabditis elegans
  inhibition at 100 µM: 26%
[3]
  Activity: 99.4%
[4]
  Activity: 12.7%
[5]
  Activity: 47.6%
[6]
  inhibition: 41%

## CCOC(=O)C1=C(C(=O)OCC)C2CSC(CS1)N2CCCC(=O)OCc1c(-c2ccccc2)no[n+]1[O-] (stereo not drawn)
J774
  EC50: > 200 µM
[1]
  selectivity ratio: > 71
[2]
  EC50: 2.8 µM
Caenorhabditis elegans
  inhibition at 100 µM: 22%
[3]
  Activity: 97.8%
[4]
  Activity: 60.4%
[6]
  inhibition: 0%

## O=C(OCc1c(-c2ccccc2)no[n+]1[O-])C1=C(C(=O)OCc2c(-c3ccccc3)no[n+]2[O-])C2CSC(CS1)N2Cc1ccccc1 (stereo not drawn)
[3]
  Activity: 23.3%
[4]
  Activity: 12.2%

## CC1CS(=O)(=O)CCN1/N=C/c1ccc([N+](=O)[O-])o1 (stereo not drawn) [NIFURTIMOX]
J774
  EC50: 150 µM
[1]
  selectivity ratio: 10

## CCOC(=O)C1=C(C(=O)OCC)C2CSC(CS1)N2Cc1ccc(Cl)cc1 (stereo not drawn)
J774
  EC50: > 200 µM
[1]
  selectivity ratio: > 25
[2]
  EC50: 8 µM
Caenorhabditis elegans
  inhibition at 100 µM: 37%
[3]
  Activity: 97.3%
[4]
  Activity: 2.4%
[5]
  Activity: 17.1%
[6]
  inhibition: 0%

## O=C(OCc1c(-c2ccccc2)no[n+]1[O-])C1=C(C(=O)c2ccc(Cl)cc2)C2CSC(CS1)N2Cc1ccccc1 (stereo not drawn)
J774
  EC50: 3.1 µM
[1]
  selectivity ratio: 1.2
[2]
  EC50: 2.5 µM
[3]
  Activity: 97.7%
[4]
  Activity: 89.4%
[6]
  inhibition: 0%

## COC(=O)C1=C(C(=O)c2ccc(Cl)cc2)C2CSC(CS1)N2Cc1ccccc1 (stereo not drawn)
Caenorhabditis elegans
  inhibition at 100 µM: 51%
[3]
  Activity: 57.5%
[4]
  Activity: 3.4%
[5]
  Activity: 20.5%
[6]
  inhibition: 0%
